Assay results from ChEMBL document CHEMBL4004807 (J Med Chem, 2017).
Calls of active or inactive are those of the source. The rule behind the calls is not given here.

Legend:
[1] = biological target: Prostaglandin E2 receptor EP4 subtype (Homo sapiens) (UniProt P35408); assay: Agonist activity at recombinant human EP4 receptor expressed in CHO-K1 cells assessed as increase in intracellular cAMP level up to 10 uM after 1 hr incubation by HTRF method; assay type: functional, cell-based
Rattus norvegicus [2] = assay: AUC (0 to infinity) in Sprague-Dawley rat at 10 mg/kg, po; assay type: ADME, organism-based; parameters: dose 10 mg/kg, route oral, time infinity; conditions: in vivo
Procedure, shortened: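 Sprague-Dawley rats, single oral dose of 10.0 mg/kg; AUC0-inf from plasma concentrations.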

Rattus norvegicus [3] = assay: Unbound Cmax in Sprague-Dawley rat at 10 mg/kg, po administered via gavage as single dose; assay type: ADME, organism-based; conditions: in vivo
[4] = Total clearance in Sprague-Dawley rat plasma at 2 mg/kg, iv or 10 mg/kg, po; assay type: ADME, organism-based
Rattus norvegicus [5] = assay: Inhibition of hypertrophic response in Sprague-Dawley rat monocrotaline model of pulmonary arterial hypertension assessed as reduction of MCT-induced increase in pulmonary vessel wall thickness at 30 mg/kg administered via oral gavage twice daily for 21 consecutive days starting 24 hrs after monocrotaline challenge by morphometric analysis; assay type: functional, organism-based
Procedure, shortened: (§1)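 Male rats given 60 mg/kg monocrotaline sc on day 1 (sham: saline) under 30 mg/kg ip pentobarbital; from next day for 20 days dosed by oral gavage twice daily at 10 or 30 mg/kg in 20% HPBCD in saline (vehicle control). Day 21: RV/(LV+S) weights; mPAP via catheter under 60 mg/kg pentobarbital (30 mg/kg group, n = 5); H&E lung sections, 5 animals/group.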

[6] = Drug uptake in bile-duct cannulated rat urine; assay type: ADME; conditions: in vivo
Plasma [7] = assay: Drug uptake in bile-duct cannulated rat plasma; assay type: ADME, cell-free
Plasma [8] = assay: Drug metabolism in bile-duct cannulated rat plasma assessed as 2-(((1r,4r)-4-(((4-chlorophenyl)(4-hydroxyphenyl)carbamoyloxy)methyl)cyclohexyl)methoxy)acetic acid formation; assay type: ADME, cell-free
Rattus norvegicus [9] = assay: Cardioprotective effect in Sprague-Dawley rat monocrotaline model of pulmonary arterial hypertension assessed as reduction of MCT-induced increase of pulmonary arterial pressue at 30 mg/kg administered via oral gavage twice daily for 21 consecutive days starting 24 hrs after monocrotaline challenge; assay type: functional, organism-based; procedure, shortened: as §1
Plasma [10] = assay: Drug metabolism in bile-duct cannulated rat plasma assessed as 2-(2-(((1r,4r)-4-(((4-chlorophenyl)(4-hydroxyphenyl)carbamoyloxy)methyl)cyclohexyl)methoxy)acetoxy)ethanesulfonic acid formation; assay type: ADME, cell-free
[11] = Drug uptake in bile-duct cannulated rat bile; assay type: ADME; conditions: in vivo
[12] = Total clearance in Beagle dog at 0.2 mg/kg, iv; assay type: ADME, organism-based, Canis lupus familiaris; conditions: in vivo
[13] = Volume of distribution at steady state in Beagle dog at 0.2 mg/kg, iv; assay type: ADME, organism-based, Canis lupus familiaris; conditions: in vivo
[14] = Volume of distribution at steady state in cynomolgus monkey at 0.1 mg/kg, iv; assay type: ADME, organism-based, Macaca fascicularis; conditions: in vivo
[15] = biological target: T1, Prostaglandin E2 receptor EP3 subtype (Homo sapiens, UniProt P43115); assay: Agonist activity at recombinant human EP3v6 receptor expressed in melanophores assessed as induction of pigment redistribution up to 10 uM after 90 mins; conditions: 1.5 h
T1 sequence (P43115 whole entry): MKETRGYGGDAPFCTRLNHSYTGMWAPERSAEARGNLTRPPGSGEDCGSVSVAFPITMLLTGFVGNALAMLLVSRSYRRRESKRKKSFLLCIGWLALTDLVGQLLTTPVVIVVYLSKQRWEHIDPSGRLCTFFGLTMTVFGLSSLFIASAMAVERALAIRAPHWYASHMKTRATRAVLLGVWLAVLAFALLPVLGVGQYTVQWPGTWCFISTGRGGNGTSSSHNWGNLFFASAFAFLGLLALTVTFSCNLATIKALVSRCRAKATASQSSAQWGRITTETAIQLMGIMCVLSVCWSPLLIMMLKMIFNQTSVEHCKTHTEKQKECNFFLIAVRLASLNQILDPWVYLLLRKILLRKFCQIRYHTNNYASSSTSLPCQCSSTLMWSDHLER
Procedure, shortened: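 Melanophores electroporated with 20 μg human EP3v6 plasmid per 400 μL cells, grown 48 h at 27 °C. Assay buffer 0.7× PBS pH 7.3 with 20 nM melatonin to aggregate pigment, 90 min at room temperature, 650 nm baseline; compounds added (10-point, 5-fold dilutions, top 10 μM final), 90 min room temperature, absorbance reread.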

[16] = biological target: Prostaglandin E2 receptor EP2 subtype (Homo sapiens) (UniProt P43116); assay: Agonist activity at recombinant human EP2 receptor expressed in CHO-K1 cells assessed as increase in intracellular cAMP level up to 10 uM after 1 hr incubation by HTRF method; assay type: functional, cell-based
[17] = Drug metabolism in bile-duct cannulated rat bile assessed as 2-(2-(((1r,4r)-4-(((4-chlorophenyl)(phenyl)carbamoyloxy)methyl)cyclohexyl)methoxy)acetoxy)ethanesulfonic acid formation; assay type: ADME
[18] = Total clearance in cynomolgus monkey at 0.1 mg/kg, iv; assay type: ADME, organism-based, Macaca fascicularis; conditions: in vivo
Rattus norvegicus [19] = assay: Inhibition of right ventricle hypertrophic response in Sprague-Dawley rat monocrotaline model of pulmonary arterial hypertension assessed as reduction of MCT-induced increase in ratio of right ventricular weight to left ventricle plus septum weight administered via oral gavage twice daily for 21 consecutive days starting 24 hrs after monocrotaline challenge; assay type: functional; procedure, shortened: as §1
Plasma [20] = assay: Drug level in bile-duct cannulated rat plasma treated with 2-(((1r,4r)-4-(((4-chlorophenyl)(phenyl)carbamoyloxy)methyl)cyclohexyl)methoxy)acetic acid; assay type: ADME, cell-free
[21] = Selectivity ratio of EC50 for recombinant rat IP receptor expressed in CHO-K1 cells to EC50 for recombinant human IP receptor expressed in CHO-K1 cells; assay type: cell-based
Prostacyclin receptor [22] = biological target: T2, Prostacyclin receptor (Homo sapiens, UniProt P43119); assay: Ratio of IC50 for IP receptor in human primary platelets to EC50 for recombinant human IP receptor expressed in CHO-K1 cells; assay type: cell-based
Prostacyclin receptor [23] = biological target: T2, Prostacyclin receptor; assay: Intrinsic activity at recombinant human IP receptor expressed in CHO-K1 cells assessed as increase in intracellular cAMP level at 10 uM after 1 hr incubation by HTRF method relative to iloprost; assay type: functional, cell-based
Procedure, shortened: (§2)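 Stably transfected CHO-K1 clones with receptor expression kept minimal to avoid receptor reserve. Cells at 200 000/mL in PBS with 1 mM IBMX and 0.2% BSA. 10-point 5-fold dilution series, top 10 μM, tested in triplicate plates, 1 h at room temperature. HTRF cAMP read by time-resolved fluorescence.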

[24] = biological target: Prostacyclin receptor (Rattus norvegicus) (UniProt P43253); assay: Intrinsic activity at recombinant rat IP receptor expressed in CHO-K1 cells assessed as increase in intracellular cAMP level at 10 uM after 1 hr incubation by HTRF method relative to iloprost; assay type: functional, cell-based; procedure, shortened: as §2
[25] = biological target: T3, Prostaglandin D2 receptor (Homo sapiens) (UniProt Q13258); assay: Intrinsic activity at recombinant human DP1 receptor expressed in CHO-K1 cells assessed as increase in intracellular cAMP level after 1 hr incubation by HTRF method relative to prostaglandin D2; assay type: functional, cell-based
T3 sequence (whole entry): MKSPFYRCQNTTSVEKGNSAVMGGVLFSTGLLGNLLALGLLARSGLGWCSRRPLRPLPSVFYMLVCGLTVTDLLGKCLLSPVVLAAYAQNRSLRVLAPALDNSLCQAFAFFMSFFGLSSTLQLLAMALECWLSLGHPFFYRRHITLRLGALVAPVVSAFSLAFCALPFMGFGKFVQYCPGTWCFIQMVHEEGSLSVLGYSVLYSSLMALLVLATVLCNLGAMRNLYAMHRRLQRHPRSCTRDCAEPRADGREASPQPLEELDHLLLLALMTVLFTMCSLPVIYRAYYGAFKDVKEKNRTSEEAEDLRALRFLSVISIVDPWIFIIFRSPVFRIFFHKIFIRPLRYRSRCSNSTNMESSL
Procedure, shortened: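 CHO-K1 clonal line stably expressing DP1 at minimal level; HTRF cAMP assay, 1 h incubation at room temperature, time-resolved fluorescence read-out.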

[26] = Half life in rat microsomes; assay type: ADME, Microsome
[27] = Half life in human microsomes; assay type: ADME, Microsome
[28] = Volume of distribution at steady state in Sprague-Dawley rat at 2 mg/kg, iv or 10 mg/kg, po; assay type: ADME, organism-based; conditions: in vivo

T2 sequence (P43119 whole entry): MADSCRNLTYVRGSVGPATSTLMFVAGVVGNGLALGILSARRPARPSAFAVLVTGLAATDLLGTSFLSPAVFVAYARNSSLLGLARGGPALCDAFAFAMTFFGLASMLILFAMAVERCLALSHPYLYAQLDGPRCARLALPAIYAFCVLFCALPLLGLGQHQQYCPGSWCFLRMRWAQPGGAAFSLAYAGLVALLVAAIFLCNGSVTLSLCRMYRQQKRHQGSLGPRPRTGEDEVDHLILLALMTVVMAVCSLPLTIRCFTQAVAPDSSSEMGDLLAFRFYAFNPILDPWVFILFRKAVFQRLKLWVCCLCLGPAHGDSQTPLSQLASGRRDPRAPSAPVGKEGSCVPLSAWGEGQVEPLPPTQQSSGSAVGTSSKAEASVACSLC
Chain of Prostaglandin E2 receptor EP2 subtype (Homo sapiens) (P43116 whole entry): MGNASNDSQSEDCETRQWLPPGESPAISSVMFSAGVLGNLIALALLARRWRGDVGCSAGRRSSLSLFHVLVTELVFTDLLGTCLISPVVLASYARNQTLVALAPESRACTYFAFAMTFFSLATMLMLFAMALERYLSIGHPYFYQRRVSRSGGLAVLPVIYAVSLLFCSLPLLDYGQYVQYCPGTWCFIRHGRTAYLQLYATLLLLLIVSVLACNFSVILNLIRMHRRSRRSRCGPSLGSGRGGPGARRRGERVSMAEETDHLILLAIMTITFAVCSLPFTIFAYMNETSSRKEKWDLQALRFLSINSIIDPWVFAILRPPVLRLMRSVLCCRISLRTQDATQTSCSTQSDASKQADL
Chain of Prostacyclin receptor (Rattus norvegicus) (P43253 whole entry): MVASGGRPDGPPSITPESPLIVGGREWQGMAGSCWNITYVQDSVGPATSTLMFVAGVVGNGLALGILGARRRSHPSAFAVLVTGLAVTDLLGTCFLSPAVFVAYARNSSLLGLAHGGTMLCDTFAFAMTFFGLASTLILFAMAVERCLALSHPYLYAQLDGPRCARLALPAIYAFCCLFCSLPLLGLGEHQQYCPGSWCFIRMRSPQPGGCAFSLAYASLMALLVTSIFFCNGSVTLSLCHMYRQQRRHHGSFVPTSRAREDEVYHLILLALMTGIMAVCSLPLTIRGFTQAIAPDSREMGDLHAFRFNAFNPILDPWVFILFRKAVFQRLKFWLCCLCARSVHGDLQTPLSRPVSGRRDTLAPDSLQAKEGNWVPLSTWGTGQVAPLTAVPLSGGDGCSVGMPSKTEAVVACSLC
Chain of Prostaglandin E2 receptor EP4 subtype (Homo sapiens) (P35408 whole entry): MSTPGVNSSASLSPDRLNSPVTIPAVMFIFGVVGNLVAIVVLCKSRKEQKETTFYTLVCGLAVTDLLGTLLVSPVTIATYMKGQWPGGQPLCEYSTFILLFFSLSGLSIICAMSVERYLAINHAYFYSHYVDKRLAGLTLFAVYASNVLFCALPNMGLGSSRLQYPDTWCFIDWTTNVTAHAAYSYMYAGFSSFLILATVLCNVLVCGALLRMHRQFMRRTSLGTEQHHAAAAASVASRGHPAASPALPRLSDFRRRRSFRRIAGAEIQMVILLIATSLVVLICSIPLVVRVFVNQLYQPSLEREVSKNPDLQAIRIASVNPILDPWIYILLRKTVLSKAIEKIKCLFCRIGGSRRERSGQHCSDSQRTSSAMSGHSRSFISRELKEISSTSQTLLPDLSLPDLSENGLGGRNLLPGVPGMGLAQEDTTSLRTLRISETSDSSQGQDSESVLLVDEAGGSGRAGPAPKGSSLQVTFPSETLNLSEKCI

O=C(O)COC[C@H]1CC[C@H](COC(=O)N(c2ccccc2)c2ccc(Cl)cc2)CC1
Activity [1]: inactive
AUC (Rattus norvegicus [2]): 14.6 µg·h/mL
fCmax (Rattus norvegicus [3]): 100 nM
clearance [4]: 7.12 mL/min/kg
inhibition (Rattus norvegicus [5]): Active
Drug uptake [6]: Active
Drug uptake (Plasma [7]): Active
Drug metabolism (Plasma [8]): Metabolite_Detected
Activity (Rattus norvegicus [9]): Active
Drug metabolism (Plasma [10]): Metabolite_Detected
Drug uptake [11]: Active
clearance [12]: 3.37 mL/min/kg
Vd [13]: 0.308 L/kg
Vd [14]: 10.1 L/kg
Activity [15]: Active
Activity [16]: inactive
Drug metabolism [17]: Metabolite_Detected
clearance [18]: 14.7 mL/min/kg
inhibition (Rattus norvegicus [19]): Dose-dependent effect

O=C(COC[C@H]1CC[C@H](COC(=O)N(c2ccc(O)cc2)c2ccc(Cl)cc2)CC1)NCCS(=O)(=O)O
Drug metabolism (Plasma [20]): Metabolite_Detected

O=C(O)COC[C@H]1CC[C@H](COC(=O)N(c2ccccc2)c2ccccc2)CC1
Ratio EC50 [21]: 10 to 30
Ratio IC50/EC50 (Prostacyclin receptor [22]): 2 to 10

O=C(O)COC[C@H]1CC[C@H](COC(=O)N(c2ccc(O)cc2)c2ccc(Cl)cc2)CC1
Drug metabolism (Plasma [20]): Metabolite_Detected

O=C(O)COC[C@H]1CC[C@H](COC(=O)N(c2ccc(F)cc2)c2ccc(F)cc2)CC1
Ratio EC50 [21]: 10 to 30
Ratio IC50/EC50 (Prostacyclin receptor [22]): 2 to 10

O=C(O)COC[C@H]1CC[C@@H](COC(=O)N(c2ccccc2)c2ccccc2)CC1
Ratio EC50 [21]: 10 to 30
Ratio IC50/EC50 (Prostacyclin receptor [22]): 2 to 10

O=C(O)COC[C@H]1CC[C@H](COC(=O)N(c2ccc(F)cc2)c2cccc(F)c2)CC1
Ratio EC50 [21]: 10 to 30
Ratio IC50/EC50 (Prostacyclin receptor [22]): 2 to 10

O=C(O)COC[C@H]1CC[C@@H](COC(=O)N(c2ccccc2)c2cccc(Cl)c2)CC1
Intrinsic activity (Prostacyclin receptor [23]): 80%
Intrinsic activity [24]: 88%
Intrinsic activity [25]: 30%
half-life [26]: > 60 min
half-life [27]: > 60 min

O=C(O)COC[C@H]1CC[C@H](COC(=O)N(c2ccccc2)c2ccc(Cl)c(F)c2)CC1
Ratio EC50 [21]: 10 to 30
AUC (Rattus norvegicus [2]): 2.6 µg·h/mL
clearance [4]: 13.3 mL/min/kg
Vd [28]: 3.5 L/kg
Ratio IC50/EC50 (Prostacyclin receptor [22]): 2 to 10

COc1ccc(N(C(=O)OC[C@H]2CC[C@@H](COCC(=O)O)CC2)c2ccccc2)cc1
Ratio EC50 [21]: 10 to 30
Ratio IC50/EC50 (Prostacyclin receptor [22]): 2 to 10

O=C(O)COC[C@H]1CC[C@H](COC(=O)N(c2ccccc2)c2ccc(F)cc2)CC1
Ratio EC50 [21]: 10 to 30
AUC (Rattus norvegicus [2]): 7.9 µg·h/mL
clearance [4]: 30 mL/min/kg
Vd [28]: 6.2 L/kg
Ratio IC50/EC50 (Prostacyclin receptor [22]): 2 to 10

O=C(O)COC[C@H]1CC[C@H](COC(=O)N(c2cccc(F)c2)c2ccc(Cl)c(F)c2)CC1
Ratio EC50 [21]: 10 to 30
Ratio IC50/EC50 (Prostacyclin receptor [22]): 2 to 10
